Activity calls are given as the source filed them. The calls are words filed in the database; no cut-off is given here.
Key:
Type in all cases: functional
HCT-15 = test: Growth inhibition of human HCT15 cells at 10 uM after 48 hrs by SRB assay; settings: HCT-15, 48 h, read-out: GI
Summary of the method: (§1)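 Cells grown in RPMI 1640 with 5% FBS and 2 mM L-glutamine, plated at 5000–40,000 cells/well by doubling time and preincubated 24 h (37 °C, 5% CO2); a time-zero plate is TCA-fixed. Single dose added, then 48 h incubation. Fixed with cold TCA, stained with 0.4% SRB, dye solubilized in 10 mM Tris base, absorbance at 515 nm; percent growth vs time-zero and untreated control.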

COLO 205 = test: Growth inhibition of human COLO205 cells at 10 uM after 48 hrs by SRB assay; settings: COLO 205, 48 h, read-out: GI; summary of the method: as §1
NCI-H522 = test: Growth inhibition of human NCI-H522 cells at 10 uM after 48 hrs by SRB assay; settings: NCI-H522, 48 h, read-out: GI; summary of the method: as §1
[1] = Growth inhibition of human EKVX cells at 10 uM after 48 hrs by SRB assay; settings: read-out: GI; summary of the method: as §1
A549 = test: Growth inhibition of human A549 cells at 10 uM after 48 hrs by SRB assay; settings: A549, 48 h, read-out: GI; summary of the method: as §1
MDA-MB-468 = test: Growth inhibition of human MDA-MB-468 cells at 10 uM after 48 hrs by SRB assay; summary of the method: as §1
T47D = test: Growth inhibition of human T47D cells at 10 uM after 48 hrs by SRB assay; settings: read-out: GI
Summary of the method: (§2)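 NCI 60-cell-line screen with a single 10 µM dose. Cells are grown in RPMI 1640 with 5% FBS and 2 mM L-glutamine, plated at 5000–40,000 cells/well according to doubling time, and preincubated 24 h at 37 °C, 5% CO2; time-zero plates are TCA-fixed at that point. Drug exposure is 48 h. Adherent cells are fixed with cold TCA, stained with 0.4% SRB in 1% acetic acid and read at 515 nm. Percent growth is calculated relative to time-zero and untreated controls and reported as GI%.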

Hs-578T = test: Growth inhibition of human Hs578T cells at 10 uM after 48 hrs by SRB assay; summary of the method: as §1
DU-145 = test: Growth inhibition of human DU145 cells at 10 uM after 48 hrs by SRB assay; settings: DU-145, 48 h, read-out: GI; summary of the method: as §1
TK-10 = test: Growth inhibition of human TK10 cells at 10 uM after 48 hrs by SRB assay; settings: TK-10, 48 h, read-out: GI; summary of the method: as §2
RXF 393 = test: Growth inhibition of human RXF393 cells at 10 uM after 48 hrs by SRB assay; settings: RXF 393, 48 h, read-out: GI; summary of the method: as §1
786-0 = test: Growth inhibition of human 786-0 cells at 10 uM after 48 hrs by SRB assay; settings: 786-0, 48 h, read-out: GI; summary of the method: as §1
SK-OV-3 = test: Growth inhibition of human SKOV3 cells at 10 uM after 48 hrs by SRB assay; settings: SK-OV-3, 48 h, read-out: GI; summary of the method: as §2
[2] = Growth inhibition of human NCI-ADR-RES cells at 10 uM after 48 hrs by SRB assay; settings: read-out: GI; summary of the method: as §1
OVCAR-8 = test: Growth inhibition of human OVCAR8 cells at 10 uM after 48 hrs by SRB assay; settings: OVCAR-8, 48 h, read-out: GI; summary of the method: as §1
OVCAR-4 = test: Growth inhibition of human OVCAR4 cells at 10 uM after 48 hrs by SRB assay; settings: OVCAR-4, 48 h, read-out: GI; summary of the method: as §1
OVCAR-3 = test: Growth inhibition of human OVCAR3 cells at 10 uM after 48 hrs by SRB assay; settings: OVCAR-3, 48 h, read-out: GI; summary of the method: as §1
IGROV-1 = test: Growth inhibition of human IGROV1 cells at 10 uM after 48 hrs by SRB assay; settings: IGROV-1, 48 h, read-out: GI; summary of the method: as §1
UACC-62 = test: Growth inhibition of human UACC62 cells at 10 uM after 48 hrs by SRB assay; settings: UACC-62, 48 h, read-out: GI; summary of the method: as §2
SK-MEL-5 = test: Growth inhibition of human SK-MEL-5 cells at 10 uM after 48 hrs by SRB assay; settings: SK-MEL-5, 48 h, read-out: GI; summary of the method: as §1
SK-MEL-28 = test: Growth inhibition of human SK-MEL-28 cells at 10 uM after 48 hrs by SRB assay; settings: SK-MEL-28, 48 h, read-out: GI; summary of the method: as §1
M14 = test: Growth inhibition of human M14 cells at 10 uM after 48 hrs by SRB assay; settings: M14, 48 h, read-out: GI; summary of the method: as §1
LOX IMVI = test: Growth inhibition of human LOXIMVI cells at 10 uM after 48 hrs by SRB assay; settings: read-out: GI; summary of the method: as §1
SF-268 = test: Growth inhibition of human SF268 cells at 10 uM after 48 hrs by SRB assay; settings: SF-268, 48 h, read-out: GI; summary of the method: as §1
HT-29 = test: Growth inhibition of human HT-29 cells at 10 uM after 48 hrs by SRB assay; settings: HT-29, 48 h, read-out: GI; summary of the method: as §1
KM12 = test: Growth inhibition of human KM12 cells at 10 uM after 48 hrs by SRB assay; settings: KM12, 48 h, read-out: GI; summary of the method: as §1
[3] = Cytotoxicity against human breast cancer cells after 48 hrs by SRB assay; settings: Cancer cell lines
Summary of the method: (§3)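 Five-concentration screen (10-fold or ½-log serial dilutions) on the 60-line panel. Cells grown in RPMI 1640 with 5% FBS and 2 mM L-glutamine, plated at 5000–40,000/well by doubling time, preincubated 24 h at 37 °C, 5% CO2, then exposed 48 h. Time-zero plates TCA-fixed. SRB stain, Tris-solubilized, A515. GI50, TGI and LC50 derived from Tz, C and Ti.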

[4] = Cytotoxicity against human prostate cancer cells after 48 hrs by SRB assay; settings: Cancer cell lines; summary of the method: as §3
[5] = Cytotoxicity against human renal cancer cells after 48 hrs by SRB assay; settings: Cancer cell lines; summary of the method: as §3
[6] = Cytotoxicity against human melanoma cells after 48 hrs by SRB assay; settings: Melanoma cell; summary of the method: as §3
[7] = Cytotoxicity against human ovarian cancer cells after 48 hrs by SRB assay; settings: Cancer cell lines; summary of the method: as §3
[8] = Cytotoxicity against human CNS cancer cells after 48 hrs by SRB assay; settings: Cancer cell lines; summary of the method: as §3
[9] = Cytotoxicity against human colon cancer cells after 48 hrs by SRB assay; settings: Cancer cell lines; summary of the method: as §3
[10] = Cytotoxicity against human non-small cell lung cancer cells after 48 hrs by SRB assay; settings: Cancer cell lines; summary of the method: as §3
[11] = Cytotoxicity against human leukemia cells after 48 hrs by SRB assay; settings: Leukemia cell; summary of the method: as §3
[12] = read-out: LC50 (the source's name)

For `O=c1c2cccc3c(N4CCOCC4)ccc(c32)c2nc3ccccc3n12`, the inhibition of growth at 10 µM (HCT-15) was less than 20%, the inhibition of growth at 10 µM (COLO 205) was less than 20% and the inhibition of growth at 10 µM (NCI-H522) was less than 20%. For the same compound, the inhibition of growth at 10 µM [1] was 61.7%, the inhibition of growth at 10 µM (A549) was less than 20% and the “growth inhibition (GI)” value (MDA-MB-468) was “Active”. It also gave an inhibition of growth at 10 µM (T47D) of 61.9%, an inhibition of growth at 10 µM (Hs-578T; read-out: GI) of 59.8% and an inhibition of growth at 10 µM (DU-145) of less than 20%. It also gave an inhibition of growth at 10 µM (TK-10) of 28.2%, an inhibition of growth at 10 µM (RXF 393) of less than 20% and an inhibition of growth at 10 µM (786-0) of less than 20%. The inhibition of growth at 10 µM (SK-OV-3) was less than 20%, the inhibition of growth at 10 µM [2] was less than 20% and the inhibition of growth at 10 µM (OVCAR-8) was less than 20%. For the same compound, the inhibition of growth at 10 µM (OVCAR-4) was 30.1%, the inhibition of growth at 10 µM (OVCAR-3) was less than 20% and the inhibition of growth at 10 µM (IGROV-1) was 41.7%. The inhibition of growth at 10 µM (UACC-62) was 37.9%, the inhibition of growth at 10 µM (SK-MEL-5) was 26.6% and the inhibition of growth at 10 µM (SK-MEL-28) was less than 20%. For the same compound, the inhibition of growth at 10 µM (M14) was less than 20%, the inhibition of growth at 10 µM (LOX IMVI) was less than 20% and the inhibition of growth at 10 µM (SF-268) was less than 20%. For the same compound, the inhibition of growth at 10 µM (HT-29) was less than 20% and the inhibition of growth at 10 µM (KM12) was 21.9%.
For `O=c1[nH]cc(F)c(=O)[nH]1` [FLUOROURACIL], the inhibition of growth at 10 µM (HCT-15) was 26.5%, the inhibition of growth at 10 µM (COLO 205) was 40.2% and the inhibition of growth at 10 µM (NCI-H522) was 58%. For the same compound, the inhibition of growth at 10 µM [1] was 58.4%, the inhibition of growth at 10 µM (A549) was 34.2% and the GI50 [3] was 76.4 µM. It also gave a TGI [3] greater than 100 µM, a GI50 [4] of 22.7 µM and a TGI [4] greater than 100 µM. The GI50 [5] was 45.6 µM, the TGI [5] was greater than 100 µM and the CC50 [5, 12] was greater than 100 µM. For the same compound, the GI50 [6] was 70.6 µM, the TGI [6] was greater than 100 µM and the GI50 [7] was 61.4 µM. It also gave a TGI [7] greater than 100 µM, a CC50 [7, 12] greater than 100 µM and a GI50 [8] of 72.1 µM. The TGI [8] was greater than 100 µM, the CC50 [8, 12] was greater than 100 µM and the GI50 [9] was 8.4 µM. For the same compound, the TGI [9] was greater than 100 µM, the CC50 [9, 12] was greater than 100 µM and the GI50 [10] was greater than 100 µM. The TGI [10] was greater than 100 µM, the GI50 [11] was 1.51 µM and the TGI [11] was greater than 100 µM. The inhibition of growth at 10 µM (T47D) was 56.7%, the “growth inhibition (GI)” value (Hs-578T) was “Active” and the inhibition of growth at 10 µM (DU-145) was 35.5%. For the same compound, the inhibition of growth at 10 µM (TK-10) was 66.9%, the inhibition of growth at 10 µM (RXF 393) was 34.3% and the inhibition of growth at 10 µM (786-0) was 48.7%. The inhibition of growth at 10 µM (SK-OV-3) was 77.5%, the inhibition of growth at 10 µM [2] was 47.6% and the inhibition of growth at 10 µM (OVCAR-4) was 59.4%. It also gave an inhibition of growth at 10 µM (OVCAR-3) of 47.4%, an inhibition of growth at 10 µM (IGROV-1) of 51.2% and an inhibition of growth at 10 µM (UACC-62) of 39.7%. It also gave an inhibition of growth at 10 µM (SK-MEL-5) of 33.7%, an inhibition of growth at 10 µM (LOX IMVI) of 30.4% and an inhibition of growth at 10 µM (SF-268) of 59%. For the same compound, the inhibition of growth at 10 µM (HT-29) was 27.1% and the inhibition of growth at 10 µM (KM12) was 40.7%.

From ChEMBL document CHEMBL2424551, “Synthesis, in vitro evaluation and molecular modelling of naphthalimide analogue as anticancer agents” (2013)
